Test results taken from ChEMBL document CHEMBL2331274, “SAR based design of nicotinamides as a novel class of androgen receptor antagonists for prostate cancer” (J Med Chem, 2013).
The source made the active and inactive calls. No cut-off for these calls is given here.

Columns and labels:
[1] = biological target: T1, Androgen receptor (Mus musculus) (UniProt P19091); assay: Antagonist activity against mouse androgen receptor assessed as reduction of 10 nM DHT-induced transcriptional activity at 10 uM after 24 hrs by cell-based luciferase reporter gene assay relative to control
T1 sequence (whole entry): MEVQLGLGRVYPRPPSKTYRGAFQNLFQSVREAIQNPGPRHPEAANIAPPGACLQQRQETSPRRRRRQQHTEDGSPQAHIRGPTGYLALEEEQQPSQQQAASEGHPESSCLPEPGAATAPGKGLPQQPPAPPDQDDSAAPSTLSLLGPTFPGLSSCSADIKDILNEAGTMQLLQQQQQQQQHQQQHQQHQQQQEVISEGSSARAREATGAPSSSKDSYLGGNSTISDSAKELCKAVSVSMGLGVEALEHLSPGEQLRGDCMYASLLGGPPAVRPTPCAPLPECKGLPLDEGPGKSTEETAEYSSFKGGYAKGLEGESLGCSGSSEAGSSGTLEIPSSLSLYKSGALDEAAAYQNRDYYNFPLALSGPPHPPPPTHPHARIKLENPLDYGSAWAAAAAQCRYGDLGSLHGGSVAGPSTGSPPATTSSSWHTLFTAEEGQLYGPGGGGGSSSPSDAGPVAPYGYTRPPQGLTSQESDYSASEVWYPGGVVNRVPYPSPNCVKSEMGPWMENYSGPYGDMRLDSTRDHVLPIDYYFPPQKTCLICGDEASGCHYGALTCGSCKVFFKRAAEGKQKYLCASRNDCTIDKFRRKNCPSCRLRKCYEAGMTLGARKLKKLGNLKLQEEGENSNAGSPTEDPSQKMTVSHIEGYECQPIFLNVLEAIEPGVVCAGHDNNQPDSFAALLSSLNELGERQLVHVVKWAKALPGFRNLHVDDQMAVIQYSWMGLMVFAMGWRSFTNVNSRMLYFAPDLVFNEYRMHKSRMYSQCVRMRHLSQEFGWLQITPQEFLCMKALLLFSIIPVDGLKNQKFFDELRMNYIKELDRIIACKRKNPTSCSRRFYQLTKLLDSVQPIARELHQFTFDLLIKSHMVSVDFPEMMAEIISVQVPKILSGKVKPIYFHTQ
Procedure, shortened: (§1)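 Transcriptional activity is expressed as a percentage after 10 μM compound, given alone for agonist mode or with 10 nM DHT for antagonist mode. Data are from triplicate experiments.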

[2] = biological target: T1, Androgen receptor (Mus musculus); assay: Agonist activity at mouse androgen receptor at 10 uM after 24 hrs by cell-based luciferase reporter gene assay relative to control; procedure, shortened: as §1
[3] = Cytotoxicity against human androgen-independent/AR-positive C4-2 cells […] after 4 days by MTS/PMS assay; type: functional, cell-based; conditions: LNCaP C4-2, 96 h
Androgen receptor [4] = biological target: T2, Androgen receptor (Mus musculus, UniProt P19091); assay: Displacement of [3H] ]5alpha-DHT from mouse androgen receptor expressed in monkey COS7 cells after 2 hrs by scintillation counting analysis; type: cell-based, COS-7
T2 sequence (P19091 whole entry): T1 sequence (whole entry)

Androgen receptor [5] = biological target: T2, Androgen receptor; assay: Antagonist activity at mouse androgen receptor assessed as inhibition of transactivation after 24 hrs by cell-based luciferase reporter gene assay
[6] = biological target: T3, Androgen receptor (Homo sapiens) (UniProt P10275); assay: Inhibition of DHT-induced androgen receptor-mediated GFP-AR protein nuclear translocation in human PPC1 cells at 10 uM after 1 hr by DAPI staining-based fluorescence microscopic analysis; type: cell-based; conditions: PPC-1
T3 sequence (whole entry): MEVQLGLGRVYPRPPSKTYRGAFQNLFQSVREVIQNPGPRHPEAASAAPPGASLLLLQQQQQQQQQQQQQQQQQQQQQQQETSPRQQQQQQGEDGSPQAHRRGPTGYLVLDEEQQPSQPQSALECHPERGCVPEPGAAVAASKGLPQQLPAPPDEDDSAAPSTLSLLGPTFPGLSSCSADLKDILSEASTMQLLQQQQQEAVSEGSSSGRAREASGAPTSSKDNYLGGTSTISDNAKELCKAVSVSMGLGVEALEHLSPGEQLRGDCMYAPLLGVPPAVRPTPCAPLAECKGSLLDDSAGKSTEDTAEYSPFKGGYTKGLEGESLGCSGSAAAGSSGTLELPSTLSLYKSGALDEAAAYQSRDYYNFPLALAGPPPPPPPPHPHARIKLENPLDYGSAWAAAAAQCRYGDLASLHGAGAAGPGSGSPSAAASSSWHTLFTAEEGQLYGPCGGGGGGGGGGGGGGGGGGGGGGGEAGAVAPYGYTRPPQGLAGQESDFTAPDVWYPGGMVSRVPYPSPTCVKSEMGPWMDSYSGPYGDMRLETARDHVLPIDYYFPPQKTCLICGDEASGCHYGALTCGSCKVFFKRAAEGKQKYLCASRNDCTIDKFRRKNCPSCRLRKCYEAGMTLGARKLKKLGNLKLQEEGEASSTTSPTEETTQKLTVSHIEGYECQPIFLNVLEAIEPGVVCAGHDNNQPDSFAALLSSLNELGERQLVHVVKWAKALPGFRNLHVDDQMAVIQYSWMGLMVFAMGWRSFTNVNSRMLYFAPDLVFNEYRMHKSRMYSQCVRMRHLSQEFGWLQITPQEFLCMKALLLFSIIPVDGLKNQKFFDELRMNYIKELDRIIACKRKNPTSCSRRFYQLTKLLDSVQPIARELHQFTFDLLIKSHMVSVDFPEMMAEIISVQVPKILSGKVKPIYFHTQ

LNCaP [7] = assay: Cytotoxicity against human androgen-dependent LNCAP cells after 6 days by MTS/PMS assay; type: functional, cell-based; conditions: 144 h
[8] = biological target: T3, Androgen receptor (Homo sapiens); assay: Inhibition of androgen receptor-mediated SRC1 coactivator recruitment in human PPC1 cells at 10 uM after 1 hr by DAPI staining-based fluorescence microscopic analysis; type: cell-based; conditions: PPC-1
PPC-1 = assay: Cytotoxicity against human androgen-independent/AR-negative PPC1 cells after 3 days by MTS/PMS assay; type: functional, cell-based
MEF = assay: Cytotoxicity against mouse MEF cells at 10 uM after 4 days by MTS/PMS assay; type: cell-based; conditions: 96 h
LNCaP [9] = assay: Cytotoxicity against human androgen-dependent LNCAP cells at 10 uM after 7 days by MTS/PMS assay relative to control; type: functional; conditions: 168 h, read-out: GI
[10] = biological target: T3, Androgen receptor (Homo sapiens); assay: Inhibition of androgen receptor-mediated SRC2 coactivator recruitment in human PPC1 cells at 10 uM after 1 hr by DAPI staining-based fluorescence microscopic analysis; type: cell-based; conditions: PPC-1

Row | Structure (SMILES) | inhibition [1] | Activity [2] [%] | other results
1 | CCOc1ccc2c(c1OCC)CCN(c1ccc(C(=O)Nc3cccc(C)n3)cn1)C2 | 88.3% | 1 | –
2 | O=C(Nc1ccccn1)c1ccc(C(=O)N2CCc3ccccc3C2)nc1 | 4.5% | 15 | –
3 | O=C(Nc1ccccc1)c1ccc(N2CCc3ccccc3C2)nc1 | 68.9% | 8.7 | –
4 | COc1cc2c(cc1OC)CN(c1ccc(C(=O)Nc3ccc(C)cn3)cn1)CC2 | 67.6% | 2.8 | –
5 | COc1cccc(N(C)C(=O)c2ccc(N3CCc4ccccc4C3)nc2)c1 | 46.4% | 12.5 | –
6 | O=C(Nc1ccccc1)c1ccc(C(=O)N2CCc3ccccc3C2)nc1 | 33.1% | 7.8 | –
7 | CCOc1c(Cl)c(Cl)c2c(c1OCc1ccccc1)CCN(c1ccc(C(=O)Nc3cccc(C)n3)cn1)C2 | 86.4% | 1 | –
8 | COc1ccc2c(c1OC)CCN(c1ccc(C(=O)Nc3cccc(C)n3)cn1)C2 | 95.6% | 4.7 | IC50 [3]: 2500 nM; Ki (Androgen receptor [4]): 25600 nM; IC50 (Androgen receptor [5]): 990 nM; inhibition [6]: Active; IC50 (LNCaP [7]): 680 nM; inhibition [8]: Active; Activity (PPC-1): inactive; Activity (MEF): Non-toxic; inhibition of growth at 10 µM (LNCaP [9]): 90%; inhibition [10]: Active
9 | Cc1cccc(NC(=O)c2ccc(N3CCCCC3)nc2)n1 | 65.7% | 6.8 | –
10 | O=C(Nc1ccccn1)c1ccc(N2CCc3ccccc3C2)nc1 | 86.4% | 5.6 | –
11 | O=C(Nc1nccs1)c1ccc(N2CCc3ccccc3C2)nc1 | 57.4% | 9.7 | –
12 | COc1ccc(CNC(=O)c2ccc(N3CCCCC3)nc2)cc1 | 19.4% | 11.1 | –
13 | Cc1ccnc(NC(=O)c2ccc(N3CCc4ccccc4C3)nc2)c1 | 58.6% | 3.6 | –
14 | Cc1ccc(NC(=O)c2ccc(N3CCc4ccccc4C3)nc2)nc1 | 90.2% | 3 | –
15 | Cc1ccnc(NC(=O)c2ccc(Cl)nc2)c1 | inactive | 6.4 | –
16 | Cc1cccc(NC(=O)c2ccc(N3CCc4cc(OC(C)C)ccc4C3)nc2)n1 | 95.3% | 3.5 | –
17 | COc1cccc(NC(=O)c2ccc(N3CCc4c(ccc(OC)c4OC)C3)nc2)c1 | 96.6% | 3.9 | –
18 | Cc1cccc(NC(=O)c2ccc(N3CCc4cc(OCc5ccccc5)ccc4C3)nc2)n1 | 61.3% | 4.5 | –
19 | COc1ccc2c(c1)CCN(c1ccc(C(=O)Nc3cccc(C)n3)cn1)C2 | 94.9% | 4 | –
20 | Cc1cccnc1NC(=O)c1ccc(N2CCc3ccccc3C2)nc1 | 64.1% | 5 | –
21 | O=C(Nc1ncccn1)c1ccc(N2CCc3ccccc3C2)nc1 | 27.5% | 9.4 | –
22 | COc1cc2c(cc1OC)CN(c1ccc(C(=O)Nc3cccc(C)n3)cn1)CC2 | 94.4% | 2.1 | –
23 | Cc1ccc(NC(=O)c2ccc(Cl)nc2)nc1 | 43.1% | 4.9 | –
24 | Cc1ccccc1NC(=O)c1ccc(N2CCc3ccccc3C2)nc1 | 49.7% | 10.4 | –

Further lines, with some results ahead:

Row | inhibition [1] | Activity [2] [%] | Structure (SMILES) | other results
25 | 77.5% | 1.6 | CCOc1ccc2c(c1OCc1ccccc1)CCN(c1ccc(C(=O)N(C)c3cccc(C)n3)cn1)C2 | –
26 | 91% | 1.7 | CCOc1ccc2c(c1OC)CCN(c1ccc(C(=O)Nc3cccc(C)n3)cn1)C2 | –
27 | 95.7% | 3.1 | COc1cccc(NC(=O)c2ccc(N3CCc4cc(OC)ccc4C3)nc2)c1 | –
28 | 65.1% | 7.1 | O=C(Nc1ccc(F)cc1)c1ccc(N2CCc3ccccc3C2)nc1 | –
29 | 60.9% | 3.1 | COc1cc2c(cc1OC)CN(c1ccc(C(=O)Nc3ncccc3C)cn1)CC2 | –
30 | 32.5% | 12.1 | Cc1ccnc(N(C)C(=O)c2ccc(N3CCc4ccccc4C3)nc2)c1 | –
31 | 84.5% | 2.5 | COc1cc2c(cc1OC)CN(c1ccc(C(=O)Nc3ccccn3)cn1)CC2 | –
32 | 88.3% | 2.7 | COc1cc2c(cc1OC)CN(c1ccc(C(=O)Nc3cc(C)ccn3)cn1)CC2 | –
33 | 89.1% | 0.8 | COc1cc2c(c(OC)c1OC)CCN(c1ccc(C(=O)Nc3cccc(C)n3)cn1)C2 | –
34 | 86.9% | 5.2 | COc1ccc2c(c1)CCN(c1ccc(C(=O)Nc3ccc(C)cn3)cn1)C2 | –
35 | 92.9% | 0.6 | CCOc1ccc2c(c1OCc1ccccc1)CCN(c1ccc(C(=O)Nc3cccc(C)n3)cn1)C2 | –
36 | 95.6% | 4 | CCOc1ccc2c(c1)CCN(c1ccc(C(=O)Nc3cccc(OC)c3)cn1)C2 | –
37 | 0.6% | 3.8 | Cc1cccnc1NC(=O)c1ccc(Cl)nc1 | –
38 | 48.2% | 11.7 | Cc1ccccc1N(C)C(=O)c1ccc(N2CCc3ccccc3C2)nc1 | –
39 | inactive | 14.1 | Cc1cccc(NC(=O)c2ccc(N3CCN(C)CC3)nc2)n1 | –
40 | 80.4% | 13.6 | COc1cccc(NC(=O)c2ccc(N3CCc4ccccc4C3)nc2)c1 | –
41 | 59% | 7.4 | COc1ccccc1NC(=O)c1ccc(N2CCc3ccccc3C2)nc1 | –
42 | 79.6% | 7.2 | COc1ccc(NC(=O)c2ccc(N3CCc4ccccc4C3)nc2)cn1 | –
43 | 91.4% | 1.8 | CCOc1ccc2c(c1OC)CCN(c1ccc(C(=O)Nc3cccc(OC)c3)cn1)C2 | –
44 | 30.5% | 2.6 | CCOc1c(Cl)c(Cl)c2c(c1OCC)CCN(c1ccc(C(=O)Nc3cccc(C)n3)cn1)C2 | –
45 | 58.2% | 9 | COc1ccc(CNC(=O)c2ccc(N3CCc4ccccc4C3)nc2)cc1 | –
46 | 87.9% | 0.4 | CCOc1ccc2c(c1OCC)CCN(c1ccc(C(=O)Nc3cccc(OC)c3)cn1)C2 | –
47 | inactive | 4.9 | O=C(Nc1ccccn1)c1ccc(Cl)nc1 | –
48 | 48.8% | 9 | COc1ccccc1N(C)C(=O)c1ccc(N2CCc3ccccc3C2)nc1 | –
49 | 78.6% | 0.5 | CCOc1ccc2c(c1OCc1ccccc1)CCN(c1ccc(C(=O)Nc3cccc(OC)c3)cn1)C2 | –
